Only some compounds are listed: those with a hit (about 2.3% of all), similar ones and a draw of the others.
TbMetRS inhib: T. brucei MetRS inhibitors, primary screen, biochemical, luminescence; methionyl-tRNA synthetase (Trypanosoma brucei brucei); purified T. brucei MetRS, ATP depletion, Kinase-Glo luminescence; inhibition, % at 11.9 µM; actives 0.4% (n = 360,000); AID 624268, 2012;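 active = inhibition above a per-plate cutoff of the control wells' mean inhibition plus 3 SD, cut at about 5.5% in these data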;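 also: 0% = DMSO wells median and 100% = median of wells with control inhibitor compound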
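Material – parasite MetRS enzyme · Medium – HEPES-MgCl2-KCl buffer plus DTT, spermine, BSA, pyrophosphatase · Reagent – ATP, methionine and E. coli bulk tRNA substrates · Times – 15 min enzyme-compound preincubation, 2 h reaction, 10 min detection, 25 °C · Measured by – luminescence of leftover ATP · Evaluation – percent inhibition relative to median high and low control wells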
PLC-gamma1 inh: PLC-gamma1 enzyme inhibitors, primary screen, biochemical, fluorescence, purified enzyme; 1-phosphatidylinositol 4,5-bisphosphate phosphodiesterase gamma-1 (Homo sapiens), P19174; fluorogenic substrate; inhibition, % at 12.2 µM; actives 0.84% (n = 370,000); in the data active = inhibition above about 9.5%
PLC-beta3 inh: human PLC-beta3 inhibitors, primary screen, biochemical, fluorescence; 1-phosphatidylinositol 4,5-bisphosphate phosphodiesterase beta-3 (Homo sapiens), Q01970; Purified PLC-beta3, fluorogenic substrate; inhibition, % at 12.2 µM; actives 0.18% (n = 370,000); in the data active = inhibition above about 11%;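 also: 0% = median of compound wells on plate and 100% = full blocker control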
ADAM10 inh: human ADAM10 inhibitors, primary screen, biochemical, QFRET, HTS | actives 0.62% (n = 370,000) | recombinant ADAM10, EDANS/DABCYL FRET peptide cleavage, 3 h | inhibition, % at 7 µM | Disintegrin and metalloproteinase domain-containing protein 10 (Homo sapiens), O14672;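 active = inhibition above a per-campaign cutoff equal to the mean of compounds falling between control-based bounds plus 3 SD, cut at about 20% in these data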;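 also: 0% = DMSO wells while the 100% control is not disclosed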
ADAM17 inh: ADAM17 inhibitors, primary screen, biochemical, QFRET. Disintegrin and metalloproteinase domain-containing protein 17 (Homo sapiens), P78536. recombinant ADAM17, EDANS/DABCYL FRET peptide cleavage. inhibition, % at 6.95 µM. actives 0.83% (n = 370,000);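 active = inhibition above the mean of compounds lying between control limits plus 3 SD, set per campaign, cut at about 8.5% in these data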;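 also: 0% = DMSO-only wells as the low control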
Target sequence (P78536 215-824 limits assumed): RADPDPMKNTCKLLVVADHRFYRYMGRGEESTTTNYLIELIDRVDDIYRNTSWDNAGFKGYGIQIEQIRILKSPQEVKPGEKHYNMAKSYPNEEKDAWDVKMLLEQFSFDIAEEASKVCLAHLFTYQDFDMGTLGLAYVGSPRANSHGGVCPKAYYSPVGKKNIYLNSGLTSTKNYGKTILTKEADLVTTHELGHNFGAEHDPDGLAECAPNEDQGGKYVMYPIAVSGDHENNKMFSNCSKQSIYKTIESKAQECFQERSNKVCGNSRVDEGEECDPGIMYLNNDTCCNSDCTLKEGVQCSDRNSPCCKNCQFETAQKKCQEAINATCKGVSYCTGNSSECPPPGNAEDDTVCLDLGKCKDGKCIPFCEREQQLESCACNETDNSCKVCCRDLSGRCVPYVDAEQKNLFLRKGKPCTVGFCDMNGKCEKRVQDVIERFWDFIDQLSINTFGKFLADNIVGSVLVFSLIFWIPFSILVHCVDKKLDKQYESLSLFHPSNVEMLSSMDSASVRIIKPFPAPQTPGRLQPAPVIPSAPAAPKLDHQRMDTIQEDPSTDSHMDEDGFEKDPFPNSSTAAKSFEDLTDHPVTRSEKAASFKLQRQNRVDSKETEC
TbMetRS confirm: T. brucei MetRS inhibitors, confirmation, biochemical, luminescence. shares compounds with TbMetRS inhib. T. brucei MetRS enzyme, luminescence (ATP depletion). inhibition, % at 11.9 µM. actives 93% (n = 1,400). AID 624412, 2012; in the data active = inhibition above about 7%
Jurkat tox: Jurkat T cell cytotoxicity, cytotoxicity control for T. brucei MetRS inhibitor project, luminescence, high throughput. shares compounds with TbMetRS inhib. Jurkat cells viability, ATP luminescence. inhibition, % at 8.3 µM. AID 624413, 2012. actives 12% (n = 1,400); in the data active = inhibition above about 15%;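 also: 0% = vehicle and 100% = reference inhibitor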
Tb MetRS inh FP: T. brucei MetRS inhibitors, orthogonal assay for T. brucei MetRS inhibitor project, biochemical, fluorescence polarization; shares compounds with TbMetRS inhib; purified T. brucei MetRS; inhibition, % at 11.9 µM; actives 44% (n = 1,400); AID 651607, 2012; in the data active = inhibition above about 17%;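 also: 0% = vehicle wells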
* hit, by the source's call; i = inactive; x = no result shown.

SMILES	TbMetRS inhib	PLC-gamma1 inh	PLC-beta3 inh	ADAM10 inh	ADAM17 inh	TbMetRS confirm	Jurkat tox	Tb MetRS inh FP
Cc1sc2ncnc(SCC(=O)c3ccc4c(c3)OCCO4)c2c1-c1ccccc1	-0.5	-2.4	-0.8	-2.0	-1.9	x	x	x
NC(=O)NC(Cc1ccccc1)C(=O)Nc1ccc(S(N)(=O)=O)cc1 (configuration not stated)	-0.8	1.1	-2.6	-5.4	-3.9	x	x	x
Nc1ccccc1Nc1cc(-c2ccccc2)[nH]n1	5.8*	-13.4	-37.0	-17.7	-7.9	4.7	96.2*	-4.1
C(=C/c1nccc2c1[nH]c1ccccc12)/c1ccc2c(c1)OCO2	5.9*	-275.2	-408.0	-79.5	-41.7	3.4	42.0*	91.0*
CCN(c1ccccc1)S(=O)(=O)c1ccc(C(=O)Nc2ccncc2)cc1	-0.5	6.0	2.2	6.3	-0.7	x	x	x
COc1ccc(OCc2cc(C(=O)NCc3nc(C)cs3)no2)c(Cl)c1	6.2*	-20.5	-4.9	8.9	-1.0	29.2*	1.3	20.9*
c1ccc2[nH]c(CCCCc3nc4ccccc4[nH]3)nc2c1	6.4*	-8.1	-13.4	-5.7	-7.3	16.3*	0.9	11.8
CCOC(=O)c1sc(NC(=O)CN2C(=O)NC3(CC(C)CC(C)(C)C3)C2=O)c(C(=O)OCC)c1C (configuration not stated)	0.0	0.8	2.9	-1.9	-2.8	x	x	x
COCC(=O)N1C[C@H](C)[C@H](OC)CN(C)C(=O)c2cc(NC(=O)Nc3cccc(F)c3)ccc2OC[C@@H]1C	34.2*	1.3	3.9	-9.6	3.0	43.0*	-2.8	17.5*
O=C(CSc1nc2ccc(Cl)cc2[nH]1)NCCc1ccccc1	42.5*	3.3	1.7	6.5	4.3	57.9*	-2.5	32.8*
Nc1cc2nc[nH]c2cc1N	6.3*	-70.4	-93.6	-253.5	-76.4	10.0*	-7.1	3.8
Cc1cc(-c2ccc(C(C)C)c(S(=O)(=O)N3CCOc4ccccc43)c2)on1	0.3	1.0	-7.7	4.6	-3.8	x	x	x
Cc1cc(C)c(NC(=O)CNC(=O)c2ccc(-n3cncn3)c([N+](=O)[O-])c2)c(C)c1	8.0*	0.2	1.4	-10.9	-2.6	35.0*	-1.5	14.8
COCCN(C(=O)c1csnn1)C(C(=O)NC1CCCCC1)c1ccc(Cl)cc1 (configuration not stated)	9.2*	-1.4	-7.2	-6.3	-5.1	2.0	-1.8	-2.2
CCOC(=O)[C@@H]1[C@H]2COc3ccccc3[C@H]2N2C(=O)N(c3ccc(OC)cc3)C(=O)[C@]12C	-0.2	0.9	4.1	1.6	-0.4	x	x	x
Nc1ncccc1OCc1cccc(C(F)(F)F)c1	-1.2	-1.1	-8.3	-2.5	-2.5	x	x	x
O=C(CCCSc1ccc(Cl)cc1)Nc1ccccc1O	18.3*	x	x	x	x	37.5*	11.5	23.9*
C[C@H]1[C@H](NC(=O)c2cccc(Cl)c2)CC[C@@]23CCCN2C(=O)CCC[C@@H]13	x	0.2	5.2	-8.0	-3.6	x	x	x
CC(C)(C)c1ccccc1NC(=O)c1ccc(-n2cncn2)c([N+](=O)[O-])c1	13.5*	4.0	-5.3	-4.7	-3.8	43.4*	2.0	14.0
CCOC(=O)c1cc(-c2ccccc2)sc1NC(=O)CSc1nnnn1C	0.5	0.9	3.1	-1.7	-1.3	x	x	x
O=C(Nc1nc2ncccn2c1-c1ccc(C(F)(F)F)cc1)c1ccc(F)cc1	x	-155.3	-208.8	-176.1	-54.4	x	x	x
CSc1ccccc1OCc1cc(C(=O)N2CCN3CCCC3C2)no1 (configuration not stated)	-0.4	2.5	-3.0	-9.1	-2.3	x	x	x
O=C(O)CCc1ccc(-c2ccc(Br)cc2)n1-c1ccc(O)cc1	5.7*	-65.8	-88.3	-0.2	-3.1	16.2*	-6.3	7.0
CC(=O)N1CCC(C(=O)N2CCN(S(=O)(=O)c3ccc(F)cc3)CC2)CC1	0.0	6.9	-3.6	0.1	0.2	x	x	x
CCCCn1c(N)c(N(C(=O)CSc2nnnn2-c2ccccc2C)C2CCCC2)c(=O)[nH]c1=O	-0.2	-2.1	3.2	0.2	-1.4	x	x	x
SMILES	TbMetRS inhib	PLC-gamma1 inh	PLC-beta3 inh	ADAM10 inh	ADAM17 inh	TbMetRS confirm	Jurkat tox	Tb MetRS inh FP
COc1ccccc1CC(Cc1nc2ccccc2[nH]1)c1nc2ccccc2[nH]1 (configuration not stated)	5.7*	1.5	-5.8	-2.9	-3.5	10.8*	3.0	2.7
COc1ccc(-n2c(SCc3ccc([N+](=O)[O-])cc3)nnc2-c2ccco2)cc1	x	0.3	-1.0	0.1	-2.2	x	x	x
C/C(C=NNC(=O)CSc1nnc(-c2ccc(Cl)cc2)n1-c1ccc(C)cc1)=C\c1ccccc1	x	3.7	7.0	4.5	1.9	x	x	x
O=C(Nc1nc2c(s1)CCCC2)C1CCCN1C(=O)c1cccs1 (configuration not stated)	5.9*	1.3	-0.6	0.5	-2.9	2.7	-6.6	5.5
Clc1ccc2[nH]c3c(NCCCN4CCOCC4)ncnc3c2c1	45.1*	-19.7	-23.9	-101.0	-40.6	56.5*	6.2	47.6*
CCN1CCN(C(=O)c2cc(COc3ccc(F)c(F)c3)on2)[C@@H](C)C1=O	0.2	1.0	1.7	-4.1	1.8	x	x	x
O=C1CCCN1CCCNc1ncnc2c1[nH]c1ccc(Cl)cc12	62.3*	-10.4	-14.8	-140.9	-39.0	70.5*	4.5	50.6*
O=c1c2cc(Cl)ccc2[nH]c(=S)n1Cc1ccco1	8.1*	-4.7	-8.5	-1.2	-6.4	12.6*	3.0	5.0
CC(=O)Nc1cc(NC(C)=O)cc(C(=O)N2CCCC3CCCCC32)c1 (configuration not stated)	0.1	0.3	-8.2	-0.5	1.4	x	x	x
COC(=O)[C@H](Cc1c[nH]c2ccccc12)NC(=O)NCc1ccc(OC)cc1	6.6*	4.5	1.9	4.7	0.0	15.0*	-4.1	4.3
COc1ccc2[nH]c(=O)c(CN(C(=O)NC3CCCCC3)C3CCCCC3)cc2c1	7.0*	-1.9	1.8	-43.4	-10.7	37.2*	17.7*	16.2
COc1ccc(-c2cc(C(=O)N(C3CCCCC3)C3CCCCC3)no2)cc1	x	-0.3	-1.8	-3.9	-6.1	x	x	x
COc1ccc(-n2c(N)c(C(=O)NCc3ccco3)c3nc4ccccc4nc32)cc1	-1.4	-498.0	i	i	-378.1	x	x	x
CC(NC(=O)c1cccc2c1Oc1ccccc1S2)C(=O)O (configuration not stated)	8.7*	x	x	x	x	11.4*	-7.8	2.0

From PubChem
